Assay [1] can be described thus: inhibitors of TNFa-induced NFkB p65 translocation, primary screen, imaging, HUVEC, MLSMR starter and 10KST1 sets (AID 438;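 active = inhibition above 20% together with a positive visual image hit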;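 note: compound added about 3h40 before a 20 min TNFalpha stimulation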;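 for inhibition: signal is the nuclear over cytoplasmic p65 intensity ratio per well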). As to conditions: HUVEC TNFa-induced p65 nuclear translocation; cell count: measured here: nuclei count (cytotoxicity indicator), at 2.08 µM; inhibition: at 2 µM, stronger effect = higher value, 0% TNFa-plus-vehicle, 100% no-TNFa wells.
The nature of assay [2]: inhibitors of E-selectin induction by TNFa, primary screen, imaging, HUVEC, immunofluorescence, MLSMR starter and 10KST1 sets (AID 487;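 active = visually confirmed hit in the image check and inhibition above 20%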;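 for inhibition: signal is fraction of cell area covered by stained E-selectin grains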;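 for nuclei count: 100% = median nuclei count of all wells on the same plate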). Conditions: HUVEC TNFalpha-induced E-selectin immunofluorescence imaging, at 2 µM; inhibition: stronger effect = higher value; nuclei count: measured here: cell number, toxicity.
The nature of assay [3]: DUSP6 inhibitors restoring Erk phosphorylation by chemical complementation, primary imaging in DUSP6-transfected HeLa (AID 609;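 active = compounds giving at least 50% inhibition in the cell-based MKP-3 phosphatase rescue imaging test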;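 for inhibition: phospho-Erk level distribution per well compared with pooled transfected vehicle control wells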). As to conditions: HeLa MKP-3 transfected, phospho-Erk imaging KS statistic, at 10 µM, cells stimulated with TPA for 15 min.
Assay [4] addresses Dual specificity protein phosphatase 6 (Homo sapiens) (UniProt Q16828). The description is as above. Conditions: HeLa MKP-3 transfected, phospho-Erk imaging KS statistic; at 10 µM; stronger effect = higher value; cells stimulated with TPA for 15 min.
For assay [5], the target named is Voltage-gated potassium channel subunit beta-2 (Rattus norvegicus) (UniProt P62483). Briefly: KvBeta enzyme negative modulators, primary screen, biochemical, NADPH fluorescence (AID 622;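 active = fluorescence slope higher than the sample average by over 3 SD, cut at about -0.22 in these data, passing the limit was not always enough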;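 note: slope of raw intensity against log time taken from 70 to 1610 s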). Conditions: recombinant KvBeta, 4-cyanobenzaldehyde reduction, at 10 µM, stronger effect = higher value.
The target is the same in assay [6]. Briefly: KvBeta positive modulators, primary screen, biochemical, NADPH fluorescence (AID 623;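 active = NADPH fluorescence slope more negative than the mean of all samples by about 3 SD, 99.7% confidence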;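 note: fluorescence intensity change per second fitted from 20 to 320 s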). Conditions: Recombinant KvBeta, NADPH fluorescence decrease slope, 10 min; at 10 µM; stronger effect = lower value.
For assay [7], the target named is Muscarinic acetylcholine receptor M4 (Homo sapiens) (UniProt P08173). As to the kind of experiment: compounds altering M4/GIRK thallium flux, either direction, primary screen, M4 allosteric agonist project, cell-based, HEK293 M4/GIRK, BTC-AM (AID 625).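 Note: thallium influx through GIRK channels coupled to M4 in HEK293 cells with BTC-AM dye.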 As to conditions: at 10 µM, actives lie on both sides. The method in brief: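 Assay system: HEK293 cells with M4 receptor and GIRK channels / Controls: carbachol and DMSO controls / Schedule: 1 h dye loading, 2 min kinetic read / Technique: kinetic fluorescence with BTC-AM dye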

A short description of assay [8]: inhibitors of larval lipid processing in zebrafish, primary screen, whole organism, PED6 fluorescence, gall bladder and intestine (AID 686;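 active = a full or partial loss of lipid-probe fluorescence in the fish gall bladder, intestine or both, judged by eye; inactive = no fluorescence loss, or compound toxic to the fish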;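 note: signal comes from phospholipase A2 cleavage of quenched PED6 carried via bile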). Conditions: Zebrafish larvae PED6 lipid processing, fluorescence scoring; screened at 20 µM (by protocol). The essentials: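 Doses: 20 µM single dose. Test system: live zebrafish larvae aged 5-7 days, whole organism. Quantity: five larvae per well. Measured by: By-eye fluorescence microscopy. Reagent: ingested quenched lipid PED6 at 100 nM. Read-out: visual per-well fluorescence inhibition score. Times: overnight exposure of larvae to compound plus PED6.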

Assay [9] can be described thus: inhibitors of Chlamydomonas gravitaxis, primary screen, whole organism, Chlamydomonas reinhardtii, WT vs cilia-less mutant, absorbance, 96-well (AID 463189;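 active = inhibition at or above 50% relative to wild type and mutant plate controls; inactive = inhibition below 50%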;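 note: 0% = wild type cc124 cells in DMSO and 100% = ciliumless bld1 mutant cells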). As to conditions: OD600 absorbance, 2 days, at 10 µM, stronger effect = higher value.
[10] abbreviates: measured here: cell density z-score.
Setting [11] is: measured here: nuclear c-Myc green intensity z-score.
[12] abbreviates: measured here: nuclear pErk red intensity z-score, stronger effect = higher value.

Molecules are shown by their SMILES. The source made the active and inactive calls.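 Rule for the calls, unless noted: active = fluorescence slope after compound addition differing from the mean of all tested samples at 99.7% confidence, mostly higher but some lower; inactive = the rest.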

Chain of Muscarinic acetylcholine receptor M4 (Homo sapiens) (P08173 whole entry, looked up): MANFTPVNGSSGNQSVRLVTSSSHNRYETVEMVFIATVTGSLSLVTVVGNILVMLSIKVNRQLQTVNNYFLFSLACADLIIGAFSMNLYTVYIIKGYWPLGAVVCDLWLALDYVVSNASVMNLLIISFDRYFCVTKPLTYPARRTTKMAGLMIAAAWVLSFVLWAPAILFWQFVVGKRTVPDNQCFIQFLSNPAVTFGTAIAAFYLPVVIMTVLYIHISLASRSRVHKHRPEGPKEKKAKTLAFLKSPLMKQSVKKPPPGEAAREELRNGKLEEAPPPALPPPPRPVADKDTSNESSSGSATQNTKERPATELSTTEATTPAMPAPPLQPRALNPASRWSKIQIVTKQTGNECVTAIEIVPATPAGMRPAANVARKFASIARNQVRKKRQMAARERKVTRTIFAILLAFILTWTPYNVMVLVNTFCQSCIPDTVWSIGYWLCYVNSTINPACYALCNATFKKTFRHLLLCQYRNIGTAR
Chain of Voltage-gated potassium channel subunit beta-2 (Rattus norvegicus) (P62483 whole entry, looked up): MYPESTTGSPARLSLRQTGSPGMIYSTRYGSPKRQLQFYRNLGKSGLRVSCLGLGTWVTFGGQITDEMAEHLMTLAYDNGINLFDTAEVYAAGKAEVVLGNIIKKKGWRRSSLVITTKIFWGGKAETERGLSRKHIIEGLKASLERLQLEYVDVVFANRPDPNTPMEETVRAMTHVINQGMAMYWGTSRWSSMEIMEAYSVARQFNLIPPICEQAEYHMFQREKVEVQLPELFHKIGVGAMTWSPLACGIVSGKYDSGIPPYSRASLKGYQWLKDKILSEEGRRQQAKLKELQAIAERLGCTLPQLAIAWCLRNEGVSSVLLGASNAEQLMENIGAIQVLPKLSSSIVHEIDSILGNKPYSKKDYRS
Chain of Dual specificity protein phosphatase 6 (Homo sapiens) (Q16828 whole entry, looked up): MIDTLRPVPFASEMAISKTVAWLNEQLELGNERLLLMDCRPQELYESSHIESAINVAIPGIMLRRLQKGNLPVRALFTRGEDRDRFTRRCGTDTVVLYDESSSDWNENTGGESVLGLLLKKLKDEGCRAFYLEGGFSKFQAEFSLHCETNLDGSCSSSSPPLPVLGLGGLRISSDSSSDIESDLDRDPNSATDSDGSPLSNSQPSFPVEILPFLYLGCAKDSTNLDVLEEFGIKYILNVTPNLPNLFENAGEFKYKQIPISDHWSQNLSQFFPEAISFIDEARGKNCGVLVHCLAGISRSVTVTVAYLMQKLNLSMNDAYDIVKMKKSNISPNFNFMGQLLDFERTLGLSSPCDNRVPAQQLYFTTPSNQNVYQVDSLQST

Regarding `COc1ccc(-n2ncc3c(Nc4cccc(C)c4)ncnc32)cc1`, in assay [1], the cell count worked out at 629. For the same compound, the inhibition is -11.3% (inactive) in assay [1], -122% (inactive) in [2], 11.4% (inactive) in assay [4] and 3.81% (inactive) in assay [9]. The compound also displayed a nuclei count in assay [2] of 182%. Also, the figures for the z-score in [3] (setting [10]), in assay [3] (setting [11]) and in [3] (setting [12]) were 1.43, 1.07 and -1.65, respectively. Besides, the values for the fluorescence slope in assay [5] and in assay [7] were -0.319 (inactive) and 0.00486 (inactive), respectively. For the same compound, in assay [6], the NADPH fluorescence slope is -1.2e-05 (inactive). Besides, the compound was called inactive in [8].
In the case of `CCOc1ccc2nc(NC(NC(=O)CC)(C(=O)OC)C(F)(F)F)sc2c1` (stereo unspecified), in assay [1], the cell count is 362. The inhibition was -7% (inactive) in assay [1], -214% (inactive) in assay [2], 3.42% (inactive) in assay [4] and -2.07% (inactive) in [9]. In [2], this compound registered a nuclei count of 195%. Further, the z-score in [3] (setting [10]) was -0.714; in [3] (setting [11]), 0.587; in assay [3] (setting [12]), 0.266. The values for the fluorescence slope in [5] and in assay [7] were -0.424 (inactive) and 0.00487 (inactive), respectively. The NADPH fluorescence slope in [6] is -8.8e-05 (inactive). Further, the call in assay [8] was inactive.
For `Cc1cc(=O)oc2ccc(OCC(=O)N3CCc4ccccc43)cc12`, the cell count in assay [1] came out at 630. Also, the inhibition in assay [1] is -1.2% (inactive); in [2], -32.9% (inactive); in [4], -2.29% (inactive); in assay [9], 1.65% (inactive). This compound also registered a nuclei count in assay [2] of 180%. In addition, the results for the z-score in assay [3] (setting [10]), in [3] (setting [11]) and in assay [3] (setting [12]) were -1.93, 0.803 and 1.57, respectively. The fluorescence slope in assay [5] is -0.478 (inactive); in assay [7], 0.00705 (inactive). In addition, in [6], the NADPH fluorescence slope was -7.1e-05 (inactive). Moreover, the outcome in [8] was inactive.
Take `CC1(C(=O)CSc2nc3ccccc3[nH]2)CCC(=O)O1` (stereo unspecified): in assay [1], the cell count worked out at 631. Further, the inhibition in [1] was -2% (inactive); in assay [2] it was -8.2% (inactive); in assay [4], -13.3% (inactive); in [9], 0.18% (inactive). This compound also yielded a nuclei count in [2] of 115%. In addition, the z-score in assay [3] (setting [10]) is -2.03; in assay [3] (setting [11]), -0.005; in assay [3] (setting [12]), -0.394. Besides, the fluorescence slope was -0.508 (inactive) in assay [5] and 0.0059 (inactive) in assay [7]. Moreover, in assay [6], the NADPH fluorescence slope is -1.8e-05 (inactive). Further, the compound was classed as inactive in assay [8].
Consider `C=C(C)CC1N(c2cccc(OC)c2)C(=O)[C@@H]2C(C(=O)O)[C@H]3C=C[C@@]12O3` (stereo partly specified), for which, in [1], the cell count came to 628. In addition, the inhibition was -15.4% (inactive) in [1], 51.9% (inactive) in [2], -7.28% (inactive) in [4] and -0.618% (inactive) in assay [9]. In [2], this compound showed a nuclei count of 182%. Also, the results for the z-score in [3] (setting [10]), in assay [3] (setting [11]) and in assay [3] (setting [12]) were -0.541, 1.19 and 1.46, respectively. The fluorescence slope in assay [5] was -0.49 (inactive); in assay [7] it was 0.00494 (inactive). For the same compound, in [6], the NADPH fluorescence slope was -7.9e-05 (inactive). Further, the result in [8] was inactive.
Consider `CC(=O)C1=C(O)C(=O)N(c2ccc(Br)cn2)C1c1ccccc1F` (stereo unspecified), for which the cell count in assay [1] amounted to 545. Also, the inhibition in assay [1] is -2.5% (inactive); in assay [2], -45.7% (inactive); in assay [4] it was 3.97% (inactive); in [9], 1.29% (inactive). This compound displayed a nuclei count in assay [2] of 131%. Also, the z-score in assay [3] (setting [10]) is 1.35; in assay [3] (setting [11]), -1.7; in [3] (setting [12]) it was -1.31. Further, the results for the fluorescence slope in assay [5] and in assay [7] were -0.454 (inactive) and 0.00688 (inactive), respectively. Besides, the NADPH fluorescence slope in assay [6] was -3.5e-05 (inactive). Besides, the compound was classed as inactive in [8].
With `COc1ccc(C2NC(=O)NC(O)(C(F)(F)F)C2C(=O)c2ccc(F)cc2)cc1` (stereo unspecified), in assay [1], the cell count was 632. The inhibition in assay [1] is 6.6% (inactive); in assay [2], -68.3% (inactive); in [4], -0.674% (inactive); in assay [9], -6.15% (inactive). For the same compound, in assay [2], the nuclei count stood at 159%. The figures for the z-score in assay [3] (setting [10]), in assay [3] (setting [11]) and in assay [3] (setting [12]) were -1.22, 1.16 and 0.887, respectively. Besides, the fluorescence slope in [5] is -0.479 (inactive); in assay [7], 0.00666 (inactive). Moreover, the NADPH fluorescence slope in [6] is -5.2e-05 (inactive). Moreover, the compound was classed as inactive in assay [8].
Turning to `Cc1cccc(-n2ncc3c(NCc4ccco4)ncnc32)c1`, the cell count in [1] amounted to 648. Further, the inhibition in assay [1] was -12.5% (inactive); in [2], -84.2% (inactive); in assay [4], 11.4% (inactive); in [9], 2.88% (inactive). This compound also came in with a nuclei count in [2] of 165%. Further, the z-score in [3] (setting [10]) was 0.86; in assay [3] (setting [11]) it was -0.2; in [3] (setting [12]), -0.239. Besides, the fluorescence slope was -0.385 (inactive) in assay [5] and 0.00641 (inactive) in assay [7]. Moreover, the NADPH fluorescence slope in assay [6] is -4.7e-05 (inactive). For the same compound, the compound was called inactive in assay [8].
Turning to `CN=C(c1ccco1)n1c(=S)nc(-c2ccco2)n(C)c1=S`, the cell count in [1] came out at 339. Further, the inhibition is -5.2% (inactive) in assay [1], -204% (inactive) in assay [2], -2.59% (inactive) in [4] and 28.5% (inactive) in assay [9]. The nuclei count in assay [2] was 126%. For the same compound, the z-score in [3] (setting [10]) is 0.329; in assay [3] (setting [11]), -0.895; in [3] (setting [12]) it was -0.461. Further, the fluorescence slope in assay [5] is -0.522 (inactive); in assay [7] it was 0.00396 (inactive). Besides, the NADPH fluorescence slope in assay [6] is -0.000102 (inactive). Moreover, the compound was classed as inactive in assay [8].
Regarding `CCN(CC)Cc1c(O)ccc2c(C)c(CC(=O)OC)c(=O)oc12`, in assay [1], the cell count came to 660. Further, the inhibition is -1.4% (inactive) in assay [1], 1.9% (inactive) in assay [2], 2.71% (inactive) in assay [4] and 5.82% (inactive) in assay [9]. The compound further yielded a nuclei count in assay [2] of 145%. Moreover, the values for the z-score in assay [3] (setting [10]), in [3] (setting [11]) and in assay [3] (setting [12]) were 0.613, -0.319 and -0.573, respectively. Also, the results for the fluorescence slope in [5] and in [7] were -0.0165 (inactive) and 0.00599 (inactive), respectively. Moreover, the NADPH fluorescence slope in assay [6] is -6.9e-06 (inactive). Further, the compound was called inactive in assay [8].
Consider `Cc1cccc(OCCN2CSC(=S)N(C)C2)c1`, for which the cell count in assay [1] was 542. For the same compound, the inhibition in assay [1] is -14.5% (inactive); in assay [2] it was -138% (inactive); in assay [4] it was 9.42% (inactive); in assay [9], 45.3% (inactive). In addition, the nuclei count in [2] was found to be 129%. The z-score in [3] (setting [10]) was 0.0536; in assay [3] (setting [11]), -1.14; in assay [3] (setting [12]), 0.0169. In addition, the fluorescence slope was -0.494 (inactive) in assay [5] and 0.0046 (inactive) in assay [7]. The NADPH fluorescence slope in assay [6] is -7.6e-05 (inactive). In assay [8], the outcome is “inactive; toxic”.
With `CCOc1ccccc1C(=O)NCCCCCC(=O)O`, the cell count in [1] came to 421. Moreover, the inhibition in assay [1] was -9.4% (inactive); in assay [2] it was -419% (inactive); in [4], 1.42% (inactive); in [9], 0.493% (inactive). Moreover, in [2], the nuclei count is 193%. For the same compound, the z-score is 0.279 in assay [3] (setting [10]), -0.756 in [3] (setting [11]) and 0.2 in assay [3] (setting [12]). The results for the fluorescence slope in assay [5] and in assay [7] were -0.472 (inactive) and 0.00537 (inactive), respectively. Besides, the NADPH fluorescence slope in [6] was -9.6e-05 (inactive). For the same compound, in assay [8], the compound was classed as inactive.

The inhibition is the change of the read-out against control, counted positive when it falls.
